Columns and labels:
Type in all cases: functional, Homo sapiens
A2058 = experiment: The compound was tested in vitro for antiproliferative activity against A2058 tumor cell lines; parameters: concentration or dose not given beside the values
Summary of the method: (§1)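 Human tumor cell lines were exposed to the conjugates for 24 h at 50 µg/mL. Surviving cells converted the tetrazolium salt MTT to formazan, and OD was read at 570 nm. Values are percent inhibition relative to untreated cells (0%), given as the mean ± SD of at least three parallels. The methods also list 20, 50 and 100 µg/mL and 24 or 48 h exposures.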

Faza 967 clone 2 = experiment: The compound was tested in vitro for antiproliferative activity against Faza 967 clone2 tumor cell lines; parameters: concentration or dose not given beside the values
A-431 [1] = experiment: (§2) The compound was tested in vitro for antiproliferative activity against A431 tumor cell lines; parameters: concentration or dose not given beside the values; summary of the method: as §1
HT-29 = experiment: The compound was tested in vitro for antiproliferative activity against HT-29 tumor cell lines; parameters: concentration or dose not given beside the values; summary of the method: as §1
Faza 967 cell clone 2/T1 = experiment: The compound was tested in vitro for antiproliferative activity against Faza 967 clone2/T1 tumor cell lines; parameters: concentration or dose not given beside the values
PC-3 = experiment: The compound was tested in vitro for antiproliferative activity against PC3 tumor cell lines; summary of the method: as §1
SW-620 = experiment: The compound was tested in vitro for antiproliferative activity against […] tumor cell lines; summary of the method: as §1
A-431 [2] = experiment: as §2; summary of the method: as §1

| SMILES | Inhibition (A2058) [%] | Inhibition (Faza 967 clone 2) [%] | Inhibition (A-431 [1]) [%] | Inhibition (HT-29) [%] | Inhibition (Faza 967 cell clone 2/T1) [%] | Inhibition (PC-3) [%] | Inhibition (SW-620) [%] | Inhibition (A-431 [2]) [%] |
| --- | --- | --- | --- | --- | --- | --- | --- | --- |
| CCCCCCCCC(NC(=O)[C@@H](NC(=O)[C@H](CSCNC(C)=O)NC(=O)[C@H](CCCCN)NC(=O)[C@@H](Cc1c[nH]c2ccccc12)NC(=O)[C@@H](NC(=O)[C@H](CSCNC(C)=O)NC(=O)[C@H](N)Cc1ccccc1)c1ccc(O)cc1)[C@@H](C)O)C(=O)NCC(=O)O (some centres not stated) | 97 | 92 | 76 | 93 | 90 | – | – | – |
| CCCCCCCCC(N)C(=O)N[C@H](Cc1ccccc1)C(=O)N[C@H]1CSSC[C@@H](C(=O)N[C@H](C(N)=O)[C@@H](C)O)NC(=O)[C@H](CCCCN)NC(=O)[C@@H](Cc2c[nH]c3ccccc23)NC(=O)[C@H](c2ccc(O)cc2)NC1=O (some centres not stated) | – | – | – | – | – | 42 | 95 | – |
| CCCCCCCCCCCCCCCCC(N)C(=O)N[C@H](Cc1ccccc1)C(=O)N[C@@H](CSCNC(C)=O)C(=O)N[C@H](C(=O)N[C@H](Cc1c[nH]c2ccccc12)C(=O)N[C@@H](CCCCN)C(=O)N[C@@H](CSCNC(C)=O)C(=O)N[C@H](C(N)=O)[C@@H](C)O)c1ccc(O)cc1 (some centres not stated) | 60 | 93 | 83 | 20 | 88 | – | – | – |
| CCCCCCCCCCC(N)C(=O)N[C@H](Cc1ccccc1)C(=O)N[C@H]1CSSC[C@@H](C(=O)N[C@H](C(N)=O)[C@@H](C)O)NC(=O)[C@H](CCCCN)NC(=O)[C@@H](Cc2c[nH]c3ccccc23)NC(=O)[C@H](c2ccc(O)cc2)NC1=O (some centres not stated) | – | – | – | – | – | 5 | 65 | – |
| CCCCCCCCCCC(N)C(=O)NCC(=O)NCC(=O)N[C@H](Cc1ccccc1)C(=O)N[C@H]1CSSC[C@@H](C(=O)N[C@H](C(N)=O)[C@@H](C)O)NC(=O)[C@H](CCCCN)NC(=O)[C@@H](Cc2c[nH]c3ccccc23)NC(=O)[C@H](c2ccc(O)cc2)NC1=O (some centres not stated) | 35 | 33 | 48 | 50 | 43 | – | – | – |
| CC(=O)NCSC[C@H](NC(=O)[C@H](N)Cc1ccccc1)C(=O)N[C@H](C(=O)N[C@H](Cc1c[nH]c2ccccc12)C(=O)N[C@@H](CCCCN)C(=O)N[C@@H](CSCNC(C)=O)C(=O)N[C@H](C(N)=O)[C@@H](C)O)c1ccc(O)cc1 | 30 | 10 | 34 | 80 | 0 | – | – | – |
| CCCCCCCCCCCCC(NC(=O)CCC(=O)NC1OC(O)C(O)C(O)C1O)C(=O)N[C@H](Cc1ccccc1)C(=O)N[C@H]1CSSC[C@@H](C(=O)N[C@H](C(N)=O)[C@@H](C)O)NC(=O)[C@H](CCCCN)NC(=O)[C@@H](Cc2c[nH]c3ccccc23)NC(=O)[C@H](c2ccc(O)cc2)NC1=O (some centres not stated) | 100 | – | – | 30 | – | 55 | – | – |
| CCCCCCCCCCCCC(N[C@H](Cc1ccccc1)C(=O)N[C@@H](CSCNC(C)=O)C(=O)N[C@H](C(=O)N[C@H](Cc1c[nH]c2ccccc12)C(=O)N[C@@H](CCCCN)C(=O)N[C@@H](CSCNC(C)=O)C(=O)N[C@H](C(N)=O)[C@@H](C)O)c1ccc(O)cc1)C(=O)NC1OC(O)C(O)C(O)C1O (some centres not stated) | 62 | 61 | 32 | 39 | 50 | – | – | – |
| CCCCCCCCC(N)C(=O)NC(CCCCCCCC)C(=O)N[C@H](Cc1ccccc1)C(=O)N[C@@H](CSCNC(C)=O)C(=O)N[C@H](C(=O)N[C@H](Cc1c[nH]c2ccccc12)C(=O)N[C@@H](CCCCN)C(=O)N[C@@H](CSCNC(C)=O)C(=O)N[C@H](C(N)=O)[C@@H](C)O)c1ccc(O)cc1 (some centres not stated) | 68 | 96 | – | 60 | 95 | – | – | – |
| CCCCCCCCCCCCCCCCCCC(N)C(=O)N[C@H](Cc1ccccc1)C(=O)N[C@@H](CSCNC(C)=O)C(=O)N[C@H](C(=O)N[C@H](Cc1c[nH]c2ccccc12)C(=O)N[C@@H](CCCCN)C(=O)N[C@@H](CSCNC(C)=O)C(=O)N[C@H](C(N)=O)[C@@H](C)O)c1ccc(O)cc1 (some centres not stated) | 34 | 71 | – | 50 | 87 | – | – | – |
| CCCCCCCCCCCCC(N)C(=O)N[C@H](Cc1ccccc1)C(=O)N[C@@H](CSCNC(C)=O)C(=O)N[C@H](C(=O)N[C@H](Cc1c[nH]c2ccccc12)C(=O)N[C@@H](CCCCN)C(=O)N[C@@H](CSCNC(C)=O)C(=O)N[C@H](C(=O)NC1OC(C(N)=O)C(O)C(O)C1O)[C@@H](C)O)c1ccc(O)cc1 (some centres not stated) | 2 | 23 | 10 | 18 | 17 | – | – | – |
| CCCCCCCCCCC(N)C(=O)N[C@H](Cc1ccccc1)C(=O)N[C@@H](CSCNC(C)=O)C(=O)N[C@H](C(=O)N[C@H](Cc1c[nH]c2ccccc12)C(=O)N[C@@H](CCCCN)C(=O)N[C@@H](CSCNC(C)=O)C(=O)N[C@H](C(=O)NC1OC(C(N)=O)C(O)C(O)C1O)[C@@H](C)O)c1ccc(O)cc1 (some centres not stated) | 80 | 19 | 50 | 36 | 29 | – | – | – |
| CC(=O)NCSC[C@H](NC(=O)[C@H](N)Cc1ccccc1)C(=O)N[C@H](C(=O)N[C@H](Cc1c[nH]c2ccccc12)C(=O)N[C@@H](CCCCN)C(=O)N[C@@H](CSCNC(C)=O)C(=O)N[C@H](C(=O)NC1OC(C(N)=O)C(O)C(O)C1O)[C@@H](C)O)c1ccc(O)cc1 (some centres not stated) | 88 | 93 | 90 | 85 | 90 | – | – | – |
| C[C@@H](O)[C@H](NC(=O)C1CSSCC(NC(=O)[C@H](N)Cc2ccccc2)C(=O)N[C@@H](c2ccc(O)cc2)C(=O)NC(Cc2c[nH]c3ccccc23)C(=O)N[C@@H](CCCCN)C(=O)N1)C(N)=O (single isomer, unassigned) | 96 | 100 | – | 76 | 100 | 90 | 90 | 100 |
